Reference: ChEMBL document CHEMBL1128485, “(E)-4-(2-[[3-(indol-5-yl)-1-oxo-2-butenyl]amino]phenoxy)butyric acid derivatives: a new class of steroid 5 alpha-reductase inhibitors in the rat prostate. 1” (J Med Chem, 1995)

Experiments:
[1] = biological target: T1, Steroid 5-alpha-reductase (Rattus norvegicus, UniProt P24008+P31214); experiment: (§1) Inhibitory activity against Steroid 5-alpha-reductase in prostates from male rats; assay type: tissue-based, Prostate gland
T1 sequence (P24008 whole entry): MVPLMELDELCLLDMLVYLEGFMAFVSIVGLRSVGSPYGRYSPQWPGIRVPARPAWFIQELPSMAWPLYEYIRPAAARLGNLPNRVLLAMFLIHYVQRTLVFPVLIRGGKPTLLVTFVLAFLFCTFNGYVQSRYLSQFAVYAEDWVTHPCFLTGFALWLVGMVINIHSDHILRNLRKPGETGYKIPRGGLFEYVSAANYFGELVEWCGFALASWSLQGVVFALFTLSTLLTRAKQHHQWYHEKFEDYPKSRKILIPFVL
T1 sequence (P31214 whole entry): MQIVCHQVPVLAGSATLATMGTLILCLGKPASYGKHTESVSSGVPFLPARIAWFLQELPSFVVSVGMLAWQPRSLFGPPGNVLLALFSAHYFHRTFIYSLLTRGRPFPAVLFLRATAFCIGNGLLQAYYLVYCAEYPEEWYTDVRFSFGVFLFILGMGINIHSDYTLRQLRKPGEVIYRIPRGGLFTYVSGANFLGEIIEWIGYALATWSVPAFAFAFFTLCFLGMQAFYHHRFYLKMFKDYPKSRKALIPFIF
Summary of the method: (§2)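 Ventral prostate from male Wistar rats (200–300 g), homogenized in ice-cold 0.32 M sucrose, 1 mM DTT, 20 mM sodium phosphate pH 6.5. Particulate pellet spun at 140000g, stored at –80 °C, used at 1 mg protein. Compounds added in ethanol. Incubated 37 °C, 20 min, extracted with ethyl acetate. [14C]T and DHT measured by TLC radioscan. IC50 given as mean ± SE of three experiments.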

[2] = biological target: Steroid 5-alpha-reductase (Rattus norvegicus) (UniProt P24008+P31214); experiment: as §1; assay type: tissue-based; set-up: concentration or dose not given beside the values; conditions: Prostate gland; concentration not given here
Summary of the method: as §2, with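 “protein. Reaction run in 40 mM phosphate pH 6.5 with 1 mM DTT, 150 µM NADPH and 3 µM [14C]testosterone.” for “protein.”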

Row | IC50 [1] [nM] | inhibition [2] [%] | Compound
1 | 3.6 |  | C/C(=C\C(=O)Nc1ccc(F)cc1OCCCC(=O)O)c1ccc2c(ccn2C(c2ccccc2)c2ccccc2)c1
2 |  | 52 | C/C(=C\C(=O)Nc1cc(F)ccc1OCCCC(=O)O)c1ccc2c(ccn2C(c2ccccc2)c2ccccc2)c1
3 | 19 |  | C/C(=C\C(=O)Nc1ccccc1OCCCC(=O)O)c1ccc2c(ccn2C(C)c2ccccc2)c1 (stereo unspecified)
4 | 6.3 |  | C/C(=C\C(=O)Nc1ccccc1OCCCC(=O)O)c1ccc2c(ccn2C(CC(C)C)c2ccccc2)c1 (stereo unspecified)
5 |  | 8 | C/C(=C\C(=O)N(C)c1ccccc1OCCCC(=O)O)c1ccc2c(ccn2C(C)c2ccccc2)c1 (stereo unspecified)
6 | 14 |  | C/C(=C\C(=O)Nc1ccccc1OCCCC(=O)O)c1ccc2c(ccn2C(C(C)C)C(C)C)c1
7 |  | 48 | C/C(=C\C(=O)Nc1ccccc1OCCCC(=O)O)c1ccc2c(ccn2C2CCCCC2)c1
8 | 25 |  | CCCCCC(c1ccccc1)n1ccc2cc(/C(C)=C/C(=O)Nc3ccccc3OCCCC(=O)O)ccc21 (stereo unspecified)
9 | 7.2 |  | CCCC(C(C)C)n1ccc2cc(/C(C)=C/C(=O)Nc3ccccc3OCCCC(=O)O)ccc21 (stereo unspecified)
10 | 9.8 |  | CCCCC(c1ccccc1)n1ccc2cc(/C(C)=C/C(=O)Nc3ccccc3OCCCC(=O)O)ccc21 (stereo unspecified)
11 | 26 |  | C/C(=C\C(=O)Nc1ccccc1OCCCC(=O)O)c1ccc2c(ccn2C(c2ccccc2)c2ccncc2)c1 (stereo unspecified)
12 | 69 |  | C/C(=C\C(=O)Nc1ccccc1OCCCC(=O)O)c1ccc2c(ccn2Cc2ccccc2C)c1
13 | 21 |  | CCCCC(CCCC)n1ccc2cc(/C(C)=C/C(=O)Nc3ccccc3OCCCC(=O)O)ccc21
14 |  | 26 | C/C(=C\C(=O)Nc1ccccc1OCCCC(=O)O)c1ccc2c(ccn2C(C)c2ccc3ccccc3c2)c1 (stereo unspecified)
15 |  | 31 | C/C(=C\C(=O)Nc1ccccc1OCCCC(=O)O)c1ccc2c(ccn2C2c3ccccc3CCc3ccccc32)c1
16 |  | 45 | C/C(=C\C(=O)Nc1cc(C)ccc1OCCCC(=O)O)c1ccc2c(ccn2C(c2ccccc2)c2ccccc2)c1
17 | 160 |  | C/C(=C\C(=O)Nc1ccccc1OCCCC(=O)O)c1ccc2c(ccn2CC(C)C)c1
18 | 14 |  | C/C(=C\C(=O)Nc1ccc(C)cc1OCCCC(=O)O)c1ccc2c(ccn2C(c2ccccc2)c2ccccc2)c1
19 | 37 |  | C/C(=C\C(=O)Nc1ccccc1OCCCC(=O)O)c1ccc2c(ccn2C(c2ccccc2)c2ccccn2)c1 (stereo unspecified)

Row | IC50 [1] [nM] | inhibition [2] [%] | Compound
20 | 23 |  | CCCCCn1ccc2cc(/C(C)=C/C(=O)Nc3ccccc3OCCCC(=O)O)ccc21
21 | 84 |  | C/C(=C\C(=O)Nc1ccccc1OCCCC(=O)O)c1ccc2c(ccn2CC(C)(C)C)c1.Cc1ccccc1
22 | 25 |  | C/C(=C\C(=O)Nc1ccccc1OCCCC(=O)O)c1ccc2c(ccn2C(c2ccc(Cl)cc2)c2ccc(Cl)cc2)c1
23 | 100 |  | CCCCc1ccc(Cn2ccc3cc(/C(C)=C/C(=O)Nc4ccccc4OCCCC(=O)O)ccc32)cc1
24 | 5.6 |  | C/C(=C\C(=O)Nc1ccccc1OCCCC(=O)O)c1ccc2c(ccn2C(c2ccccc2)c2ccccc2)c1
25 | 15 |  | C/C(=C\C(=O)Nc1cccc(F)c1OCCCC(=O)O)c1ccc2c(ccn2C(c2ccccc2)c2ccccc2)c1
26 |  | 38 | C/C(=C\C(=O)Nc1cc(Cl)ccc1OCCCC(=O)O)c1ccc2c(ccn2C(c2ccccc2)c2ccccc2)c1
27 | 120 |  | CC(C)=CCn1ccc2cc(/C(C)=C/C(=O)Nc3ccccc3OCCCC(=O)O)ccc21
28 | 7.1 |  | CCCCC(CC)n1ccc2cc(/C(C)=C/C(=O)Nc3ccccc3OCCCC(=O)O)ccc21 (stereo unspecified)
29 | 25 |  | C/C(=C\C(=O)Nc1ccccc1OCCCC(=O)O)c1ccc2c(ccn2C(c2ccccc2)C(C)C)c1 (stereo unspecified)
30 | 480 |  | COc1ccc(Cn2ccc3cc(/C(C)=C/C(=O)Nc4ccccc4OCCCC(=O)O)ccc32)cc1
31 |  | 19 | CCCC(CCC)n1ccc2cc(/C(C)=C/C(=O)Nc3cccc(OCCCC(=O)O)c3)ccc21
32 | 7.8 |  | CCCC(C)n1ccc2cc(/C(C)=C/C(=O)Nc3ccccc3OCCCC(=O)O)ccc21 (stereo unspecified)
33 | 9.3 |  | CCCC(CC)n1ccc2cc(/C(C)=C/C(=O)Nc3ccccc3OCCCC(=O)O)ccc21 (stereo unspecified)
34 | 47 |  | C/C(=C\C(=O)Nc1ccccc1OCCCC(=O)O)c1ccc2c(ccn2C(c2ccccc2)c2cccnc2)c1 (stereo unspecified)
35 | 8.8 |  | C/C(=C\C(=O)Nc1ccccc1OCCCC(=O)O)c1ccc2c(ccn2C(c2ccc(C)cc2)c2ccc(C)cc2)c1
36 |  | 28 | CCCC(CCC)n1ccc2cc(/C(C)=C/C(=O)Nc3ccc(OCCCC(=O)O)cc3)ccc21
37 | 9.1 |  | CCCC(c1ccccc1)n1ccc2cc(/C(C)=C/C(=O)Nc3ccccc3OCCCC(=O)O)ccc21 (stereo unspecified)
38 | 39 |  | C/C(=C\C(=O)Nc1ccccc1SCCCC(=O)O)c1ccc2c(ccn2C(c2ccccc2)c2ccccc2)c1

Row | IC50 [1] [nM] | inhibition [2] [%] | Compound
39 | 19 |  | CCC(c1ccccc1)n1ccc2cc(/C(C)=C/C(=O)Nc3ccccc3OCCCC(=O)O)ccc21 (stereo unspecified)
40 | 8.1 |  | C/C(=C\C(=O)Nc1ccccc1OCCCC(=O)O)c1ccc2c(ccn2C(c2ccccc2)c2ccc(C(F)(F)F)cc2)c1 (stereo unspecified)
41 | 250 |  | C/C(=C\C(=O)Nc1ccccc1OCCCC(=O)O)c1ccc2c(ccn2Cc2cccc(C)c2)c1
42 | 8.8 |  | COc1ccc(C(c2ccccc2)n2ccc3cc(/C(C)=C/C(=O)Nc4ccccc4OCCCC(=O)O)ccc32)cc1 (stereo unspecified)
43 | 6 |  | CCCCC(C)n1ccc2cc(/C(C)=C/C(=O)Nc3ccccc3OCCCC(=O)O)ccc21 (stereo unspecified)
44 | 97 |  | C/C(=C\C(=O)Nc1ccccc1OCCCC(=O)O)c1ccc2c(ccn2Cc2ccc(F)cc2)c1
45 | 9.8 |  | COc1ccc(C(c2ccc(OC)cc2)n2ccc3cc(/C(C)=C/C(=O)Nc4ccccc4OCCCC(=O)O)ccc32)cc1
46 | 190 |  | CCCn1ccc2cc(/C(C)=C/C(=O)Nc3ccccc3OCCCC(=O)O)ccc21
47 | 300 |  | C/C(=C\C(=O)Nc1ccccc1OCCCC(=O)O)c1ccc2c(ccn2Cc2ccc(C(F)(F)F)cc2)c1
48 | 77 |  | CCCCCCn1ccc2cc(/C(C)=C/C(=O)Nc3ccccc3OCCCC(=O)O)ccc21
49 | 67 |  | CCC(C)n1ccc2cc(/C(C)=C/C(=O)Nc3ccccc3OCCCC(=O)O)ccc21 (stereo unspecified)
50 | 780 |  | C/C(=C\C(=O)Nc1ccccc1OCCCC(=O)O)c1ccc2c(ccn2C)c1
51 | 19 |  | C/C(=C\C(=O)Nc1ccccc1OCCCC(=O)O)c1ccc2c(ccn2C(c2ccccc2C)c2ccccc2C)c1
52 | 88 |  | C/C(=C\C(=O)Nc1ccccc1OCCCC(=O)O)c1ccc2c(ccn2Cc2ccc(C)cc2)c1
53 | 170 |  | C/C(=C\C(=O)Nc1ccccc1OCCCC(=O)O)c1ccc2c(ccn2Cc2ccc(C(C)(C)C)cc2)c1
54 | 25 |  | CCCCCC(CCCCC)n1ccc2cc(/C(C)=C/C(=O)Nc3ccccc3OCCCC(=O)O)ccc21
55 | 120 |  | CCCCCCCn1ccc2cc(/C(C)=C/C(=O)Nc3ccccc3OCCCC(=O)O)ccc21
56 | 43 |  | CCCCn1ccc2cc(/C(C)=C/C(=O)Nc3ccccc3OCCCC(=O)O)ccc21
